PMC9052575 (RSC Advances, 2020)
Read-outs that look alike come from different tables or passages of the source.

Tests used:
MCF-7 cells = assay: MTT anti-proliferative assay, MCF-7; assay type: cell-based, human; conditions: for IC50: read-out: IC50 against MCF-7 cells
MDA-MB-231 cells = assay: MTT anti-proliferative assay, MDA-MB-231; assay type: cell-based, human; conditions: read-out: IC50 against MDA-MB-231 cells
HEK-293 cells = assay: MTT toxicity assay, normal/non-tumor HEK-293 cells; assay type: cell-based; conditions: Homo sapiens, HEK293, read-out: IC50 against HEK-293 cells
In short: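 HEK-293 cells seeded at 5000 cells/well in triplicate. After 24 h, exposed for 24 h at 37 °C and 5% CO2 to test compound at 1–100 μM, diluted in complete DMEM. MTT (5 mg mL−1 stock in PBS) added for 2 h, then 10% SDS/10 mM HCl for 16 h at 37 °C. OD read at 570 nm.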

[1] = MTT assay, 24 hours treatment, 1-100 μM

Structure (SMILES): COc1ccc(OC)c(/C=C/C(=O)c2ccc(OCc3cn(CCN4C(=O)c5cccc6cccc(c56)C4=O)nn3)cc2)c1 [12c, (E)-2-(2-(4-((4-(3-(2,5-Dimethoxyphenyl)acryloyl)phenoxy)methyl)-1H-1,2,3-triazol-1-yl)ethyl)-1H-benzo[de]isoquinoline-1,3(2H)-dione]
- IC50 (MCF-7 cells; Homo sapiens, MCF7, 24 h): > 100 µM
- IC50 (MDA-MB-231 cells; Homo sapiens, MDA-MB-231, 24 h): > 100 µM

Structure (SMILES): O=C(/C=C/c1ccc([N+](=O)[O-])cc1)c1ccc(OCc2cn(CCCN3C(=O)c4cccc5cccc(c45)C3=O)nn2)cc1 [12h, (E)-2-(3-(4-((4-(3-(4-nitrophenyl)acryloyl)phenoxy)methyl)-1H-1,2,3-triazol-1-yl)propyl)-1H-benzo[de]isoquinoline-1,3(2H)-dione]
- IC50 (MCF-7 cells; Homo sapiens, MCF7, 24 h): > 100 µM
- IC50 (MDA-MB-231 cells; Homo sapiens, MDA-MB-231, 24 h): > 100 µM

Structure (SMILES): CC(CN1C(=O)c2cccc3cccc(c23)C1=O)n1cc(COc2ccc(C(=O)/C=C/[c-]3cccc3)cc2)nn1.[Fe+2].c1cc[cH-]c1 (stereo not shown) [14b, (E)-2-(2-(4-((4-(3-Ferrocenyl-acryloyl)phenoxy)methyl)-1H-1,2,3-triazol-1-yl)propyl)-1H-benzo[de]isoquinoline-1,3(2H)-dione]
- IC50 (MCF-7 cells; [1]): > 100 µM
- IC50 (MDA-MB-231 cells; [1]): > 100 µM

Structure (SMILES): COc1ccc(/C=C/C(=O)c2ccc(OCc3cn(CCCN4C(=O)c5cccc6cccc(c56)C4=O)nn3)cc2)cc1 [12f, (E)-2-(3-(4-((4-(3-(4-Methoxyphenyl)acryloyl)phenoxy)methyl)-1H-1,2,3-triazol-1-yl)propyl)-1H-benzo[de]isoquinoline-1,3(2H)-dione]
- IC50 (MCF-7 cells; Homo sapiens, MCF7, 24 h): > 100 µM
- IC50 (MDA-MB-231 cells; Homo sapiens, MDA-MB-231, 24 h): > 100 µM

Structure (SMILES): COc1ccc(OC)c(/C=C/C(=O)c2ccc(OCc3cn(CCCN4C(=O)c5cccc6cccc(c56)C4=O)nn3)cc2)c1 [12g, (E)-2-(3-(4-((4-(3-(2,5-Dimethoxyphenyl)acryloyl)phenoxy)methyl)-1H-1,2,3-triazol-1-yl)propyl)-1H-benzo[de]isoquinoline-1,3(2H)-dione]
- IC50 (MCF-7 cells; Homo sapiens, MCF7, 24 h): > 100 µM
- IC50 (MDA-MB-231 cells; Homo sapiens, MDA-MB-231, 24 h): > 100 µM

Structure (SMILES): COc1ccc(OC)c(C2CC(c3ccc(OCc4cn(CCN5C(=O)c6cccc7cccc(c67)C5=O)nn4)cc3)=NN2C(C)=O)c1 (stereo not shown) [13c, 2-(2-(4-((4-(1-Acetyl-5-(2,5-dimethoxyphenyl)-4,5-dihydro-1H-pyrazol-3-yl)phenoxy)methyl)-1H-1,2,3-triazol-1-yl)ethyl)-1H-benzo[de]isoquinoline-1,3(2H)-dione]
- IC50 (MCF-7 cells; Homo sapiens, MCF7, 24 h): > 100 µM
- IC50 (MDA-MB-231 cells; Homo sapiens, MDA-MB-231, 24 h): > 100 µM

Structure (SMILES): COc1ccc(OC)c(C2CC(c3ccc(OCc4cn(CCCN5C(=O)c6cccc7cccc(c67)C5=O)nn4)cc3)=NN2C(C)=O)c1 (stereo not shown) [13g, 2-(3-(4-((4-(1-Acetyl-5-(2,5-dimethoxyphenyl)-4,5-dihydro-1H-pyrazol-3-yl)phenoxy)methyl)-1H-1,2,3-triazol-1-yl)propyl)-1H-benzo[de]isoquinoline-1,3(2H)-dione]
- IC50 (MCF-7 cells; Homo sapiens, MCF7, 24 h): 62.2 µM
- IC50 against MCF-7 cells (MCF-7 cells; [1]): moderate cytotoxicity
- IC50 (MDA-MB-231 cells; Homo sapiens, MDA-MB-231, 24 h): > 100 µM
- IC50 (HEK-293 cells): > 100 µM

Structure (SMILES): CC(=O)N1N=C(c2ccc(OCc3cn(CCN4C(=O)c5cccc6cccc(c56)C4=O)nn3)cc2)CC1c1ccccc1 (stereo not shown) [13a, 2-(2-(4-((4-(1-Acetyl-5-phenyl-4,5-dihydro-1H-pyrazol-3-yl)phenoxy)methyl)-1H-1,2,3-triazol-1-yl)ethyl)-1H-benzo[de]isoquinoline-1,3(2H)-dione]
- IC50 (MCF-7 cells; Homo sapiens, MCF7, 24 h): > 100 µM
- IC50 (MDA-MB-231 cells; Homo sapiens, MDA-MB-231, 24 h): > 100 µM

Structure (SMILES): CC(=O)N1N=C(c2ccc(OCc3cn(CCN4C(=O)c5cccc6cccc(c56)C4=O)nn3)cc2)CC1c1ccc([N+](=O)[O-])cc1 (stereo not shown) [13d, 2-(2-(4-((4-(1-Acetyl-5-(4-nitrophenyl)-4,5-dihydro-1H-pyrazol-3-yl)phenoxy)methyl)-1H-1,2,3-triazol-1-yl)ethyl)-1H-benzo[de]isoquinoline-1,3(2H)-dione]
- IC50 (MCF-7 cells; Homo sapiens, MCF7, 24 h): > 100 µM
- IC50 (MDA-MB-231 cells; Homo sapiens, MDA-MB-231, 24 h): > 100 µM

Structure (SMILES): O=C(/C=C/[c-]1cccc1)c1ccc(OCc2cn(CCN3C(=O)c4cccc5cccc(c45)C3=O)nn2)cc1.[Fe+2].c1cc[cH-]c1 [14a, (E)-2-(2-(4-((4-(3-Ferrocenyl-acryloyl)phenoxy)methyl)-1H-1,2,3-triazol-1-yl)ethyl)-1H-benzo[de]isoquinoline-1,3(2H)-dione]
- IC50 (MCF-7 cells; [1]): > 100 µM
- IC50 (MDA-MB-231 cells; [1]): > 100 µM

Structure (SMILES): O=C(C=Cc1ccccc1)c1ccc(OCc2cn(CCCN3C(=O)c4cccc5cccc(c45)C3=O)nn2)cc1 [12e, 2-(3-(4-((4-Cinnamoylphenoxy)methyl)-1H-1,2,3-triazol-1-yl)propyl)-1H-benzo[de]isoquinoline-1,3(2H)-dione]
- IC50 (MCF-7 cells; Homo sapiens, MCF7, 24 h): > 100 µM
- IC50 (MDA-MB-231 cells; Homo sapiens, MDA-MB-231, 24 h): > 100 µM

Structure (SMILES): O=C(/C=C/c1ccc([N+](=O)[O-])cc1)c1ccc(OCc2cn(CCN3C(=O)c4cccc5cccc(c45)C3=O)nn2)cc1 [12d, (E)-2-(2-(4-((4-(3-(4-Nitrophenyl)acryloyl)phenoxy)methyl)-1H-1,2,3-triazol-1-yl)ethyl)-1H-benzo[de]isoquinoline-1,3(2H)-dione]
- IC50 (MCF-7 cells; Homo sapiens, MCF7, 24 h): > 100 µM
- IC50 (MDA-MB-231 cells; Homo sapiens, MDA-MB-231, 24 h): > 100 µM

Structure (SMILES): CC1=CC(=O)c2c(O)cccc2C1=O [Plumbagin, reference compound]
- IC50 (MCF-7 cells; Homo sapiens, MCF7, 24 h): 3.5 µM

Structure (SMILES): COc1ccc(C2CC(c3ccc(OCc4cn(CCN5C(=O)c6cccc7cccc(c67)C5=O)nn4)cc3)=NN2C(C)=O)cc1 (stereo not shown) [13b, 2-(2-(4-((4-(1-Acetyl-5-(4-methoxyphenyl)-4,5-dihydro-1H-pyrazol-3-yl)phenoxy)methyl)-1H-1,2,3-triazol-1-yl)ethyl)-1H-benzo[de]isoquinoline-1,3(2H)-dione]
- IC50 (MCF-7 cells; Homo sapiens, MCF7, 24 h): > 100 µM
- IC50 (MDA-MB-231 cells; Homo sapiens, MDA-MB-231, 24 h): > 100 µM

Structure (SMILES): CC(=O)N1N=C(c2ccc(OCc3cn(CCCN4C(=O)c5cccc6cccc(c56)C4=O)nn3)cc2)CC1c1ccccc1 (stereo not shown) [13e, 2-(3-(4-((4-(1-Acetyl-5-phenyl-4,5-dihydro-1H-pyrazol-3-yl)phenoxy)methyl)-1H-1,2,3-triazol-1-yl)propyl)-1H-benzo[de]isoquinoline-1,3(2H)-dione]
- IC50 (MCF-7 cells; Homo sapiens, MCF7, 24 h): > 100 µM
- IC50 (MDA-MB-231 cells; Homo sapiens, MDA-MB-231, 24 h): > 100 µM

Structure (SMILES): CC(=O)N1N=C(c2ccc(OCc3cn(CCN4C(=O)c5cccc6cccc(c56)C4=O)nn3)cc2)CC1[c-]1cccc1.[Fe+2].c1cc[cH-]c1 (stereo not shown) [15a, 2-(2-(4-((4-(1-Acetyl-5-ferrocenyl-4,5-dihydro-1H-pyrazol-3-yl)phenoxy)methyl)-1H-1,2,3-triazol-1-yl)ethyl)-1H-benzo[de]isoquinoline-1,3(2H)-dione]
- IC50 (MCF-7 cells; [1]): > 100 µM
- IC50 (MDA-MB-231 cells; [1]): > 100 µM

Structure (SMILES): CC(=O)N1N=C(c2ccc(OCc3cn(C(C)CN4C(=O)c5cccc6cccc(c56)C4=O)nn3)cc2)CC1[c-]1cccc1.[Fe+2].c1cc[cH-]c1 (stereo not shown) [15b, 2-(2-(4-((4-(1-Acetyl-5-ferrocenyl-4,5-dihydro-1H-pyrazol-3-yl)phenoxy)methyl)-1H-1,2,3-triazol-1-yl)propyl)-1H-benzo[de]isoquinoline-1,3(2H)-dione]
- IC50 (MCF-7 cells; [1]): > 100 µM
- IC50 (MDA-MB-231 cells; [1]): > 100 µM

Structure (SMILES): COc1ccc(/C=C/C(=O)c2ccc(OCc3cn(CCN4C(=O)c5cccc6cccc(c56)C4=O)nn3)cc2)cc1 [12b, (E)-2-(2-(4-((4-(3-(4-Methoxyphenyl)acryloyl)phenoxy)methyl)-1H-1,2,3-triazol-1-yl)ethyl)-1H-benzo[de]isoquinoline-1,3(2H)-dione]
- IC50 (MCF-7 cells; Homo sapiens, MCF7, 24 h): > 100 µM
- IC50 (MDA-MB-231 cells; Homo sapiens, MDA-MB-231, 24 h): > 100 µM

Structure (SMILES): CC(=O)N1N=C(c2ccc(OCc3cn(CCCN4C(=O)c5cccc6cccc(c56)C4=O)nn3)cc2)CC1c1ccc([N+](=O)[O-])cc1 (stereo not shown) [13h, 2-(3-(4-((4-(1-Acetyl-5-(4-nitrophenyl)-4,5-dihydro-1H-pyrazol-3-yl)phenoxy)methyl)-1H-1,2,3-triazol-1-yl)propyl)-1H-benzo[de]isoquinoline-1,3(2H)-dione]
- IC50 (MCF-7 cells; Homo sapiens, MCF7, 24 h): > 100 µM
- IC50 (MDA-MB-231 cells; Homo sapiens, MDA-MB-231, 24 h): > 100 µM

Structure (SMILES): COc1ccc(C2CC(c3ccc(OCc4cn(CCCN5C(=O)c6cccc7cccc(c67)C5=O)nn4)cc3)=NN2C(C)=O)cc1 (stereo not shown) [13f, 2-(3-(4-((4-(1-Acetyl-5-(4-methoxyphenyl)-4,5-dihydro-1H-pyrazol-3-yl)phenoxy)methyl)-1H-1,2,3-triazol-1-yl)propyl)-1H-benzo[de]isoquinoline-1,3(2H)-dione]
- IC50 (MCF-7 cells; Homo sapiens, MCF7, 24 h): 98.1 µM
- IC50 against MCF-7 cells (MCF-7 cells; [1]): moderate cytotoxicity
- IC50 (MDA-MB-231 cells; Homo sapiens, MDA-MB-231, 24 h): > 100 µM
- IC50 (HEK-293 cells): > 100 µM
